In ChEMBL document CHEMBL4610084, “Antibacterial and ATP Synthesis Modulating Compounds from Salvia tingitana” (2020):
Converted amounts (≈) assume the structure as drawn.

Legend:
[1] = test system: Enterococcus avium; assay: Antibacterial activity against Enterococcus avium MB119 after 24 hrs by microdilution assay; type: functional; settings: MB119, 24 h
Summary of the method: (§1)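 Broth microdilution MIC against clinical or seawater-isolated strains (identified by standard procedures and MALDI-TOF), with compound solutions and testing as in earlier work. MIC reported in μg/mL and μM.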

[2] = test system: Enterococcus durans; assay: Antibacterial activity against Enterococcus durans MB113 after 24 hrs by microdilution assay; type: functional; settings: MB113, 24 h; summary of the method: as §1
[3] = test system: Enterococcus faecalis; assay: Antibacterial activity against Vancomycin resistant Enterococcus faecalis MB19 after 24 hrs by microdilution assay; type: functional; settings: MB19, 24 h
Summary of the method: (§2)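 Broth microdilution MIC, run as in an earlier cited report. Strains are clinical isolates identified by standard methods and MALDI-TOF; E. faecalis MB19 and MB51 are Ligurian seawater isolates. Highest concentration tested was 128 μg/mL. MICs are given in μg/mL and μM, with oxacillin and vancomycin as reference antibiotics.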

[4] = test system: Staphylococcus simulans; assay: Antibacterial activity against Staphylococcus simulans MB94 after 24 hrs by microdilution assay; type: functional; settings: MB94, 24 h; summary of the method: as §1
[5] = test system: Staphylococcus lugdunensis; assay: Antibacterial activity against Staphylococcus lugdunensis MB96 after 24 hrs by microdilution assay; type: functional; settings: MB96, 24 h; summary of the method: as §1
[6] = test system: Staphylococcus saprophyticus; assay: Antibacterial activity against Staphylococcus saprophyticus MB41 after 24 hrs by microdilution assay; type: functional; settings: MB41, 24 h; summary of the method: as §1
[7] = test system: Enterococcus faecium; assay: Bacteriostatic activity against Enterococcus faecium MB152 assessed as ratio of reduction in bacterial growth by measuring order of magnitude at 4 times MIC by time kill assay; type: functional
Summary of the method: (§3)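 Time-kill curves: viable cell counts of susceptible strains recorded with or without compound at 4 × MIC.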

[8] = test system: Staphylococcus hominis; assay: Antibacterial activity against Methicillin-resistant Staphylococcus hominis MB124 after 24 hrs by microdilution assay; type: functional; settings: MB124, 24 h; summary of the method: as §2
[9] = test system: Enterococcus faecalis; assay: Antibacterial activity against Vancomycin resistant Enterococcus faecalis MB1 after 24 hrs by microdilution assay; type: functional; settings: MB1, 24 h; summary of the method: as §2
[10] = test system: Enterococcus faecalis; assay: Antibacterial activity against Enterococcus faecalis MB76 after 24 hrs by microdilution assay; type: functional; settings: MB76, 24 h; summary of the method: as §2
[11] = test system: Staphylococcus capitis; assay: Antibacterial activity against Methicillin-resistant Staphylococcus capitis MB71 after 24 hrs by microdilution assay; type: functional; settings: MB71, 24 h; summary of the method: as §2
[12] = organism: Bos taurus; assay: Modulation of ATP synthase in bovine rod outer segments assessed as inhibition of ATP production at 80 ug/ml in presence of Ap5A adenylate kinase inhibitor by luciferin/luciferase chemiluminescent method relative to control
Summary of the method: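 Bovine rod OS (5 μg) preincubated 5 min at 37 °C in Tris/HCl pH 7.4 with KCl, EGTA, MgCl2, 0.6 mM ouabain, 0.25 mM Ap5A, 5 mM KH2PO4, 20 mM succinate, 0.35 mM NADH and ampicillin. Synthesis started with 0.1 mM ADP and stopped with perchloric acid. ATP read by luciferin/luciferase luminescence. Samples at 80 μg/mL; 30 μM resveratrol as positive control. Triplicates, ANOVA/Bonferroni.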

[13] = test system: Enterococcus casseliflavus; assay: Antibacterial activity against Vancomycin resistant Enterococcus casseliflavus MB159 after 24 hrs by microdilution assay; type: functional; settings: MB159, 24 h; summary of the method: as §2
[14] = test system: Enterococcus faecalis; assay: Bacteriostatic activity against Enterococcus faecalis MB1 assessed as ratio of reduction in bacterial growth at 4 times MIC by time kill assay; type: functional; summary of the method: as §3
[15] = test system: Staphylococcus aureus; assay: Bacteriostatic activity against Methicillin-resistant Staphylococcus aureus MB18 assessed as ratio of reduction in bacterial growth at 4 times MIC by time kill assay; type: functional
[16] = test system: Staphylococcus aureus; assay: Antibacterial activity against Methicillin-resistant Staphylococcus aureus MB188 after 24 hrs by microdilution assay; type: functional; settings: MB188, 24 h; summary of the method: as §2
[17] = test system: Staphylococcus warneri; assay: Antibacterial activity against Methicillin-resistant Staphylococcus warneri MB74 after 24 hrs by microdilution assay; type: functional; settings: MB74, 24 h; summary of the method: as §2
[18] = test system: Staphylococcus epidermidis; assay: Bacteriostatic activity against Staphylococcus epidermidis MB165 assessed as ratio of reduction in bacterial growth at 4 times MIC by time kill assay; type: functional; summary of the method: as §3
[19] = test system: Enterococcus faecium; assay: Antibacterial activity against Enterococcus faecium MB2 after 24 hrs by microdilution assay; type: functional; settings: MB2, 24 h; summary of the method: as §1
[20] = test system: Staphylococcus epidermidis; assay: Antibacterial activity against Methicillin-resistant Staphylococcus epidermidis MB165 after 24 hrs by microdilution assay; type: functional; settings: MB165, 24 h; summary of the method: as §2
[21] = test system: Staphylococcus haemolyticus; assay: Antibacterial activity against Methicillin-resistant Staphylococcus haemolyticus MB115 after 24 hrs by microdilution assay; type: functional; settings: MB115, 24 h; summary of the method: as §2
[22] = test system: Enterococcus gallinarum; assay: Antibacterial activity against Vancomycin resistant Enterococcus gallinarum MB111 after 24 hrs by microdilution assay; type: functional; settings: MB111, 24 h; summary of the method: as §2
[23] = test system: Enterococcus faecium; assay: Antibacterial activity against Enterococcus faecium MB3 after 24 hrs by microdilution assay; type: functional; settings: MB3, 24 h; summary of the method: as §1
[24] = test system: Staphylococcus aureus; assay: Antibacterial activity against Methicillin-resistant Staphylococcus aureus MB18 after 24 hrs by microdilution assay; type: functional; settings: MB18, 24 h; summary of the method: as §2
[25] = test system: Enterococcus faecium; assay: Antibacterial activity against Enterococcus faecium MB152 after 24 hrs by microdilution assay; type: functional; settings: MB152, 24 h; summary of the method: as §1
[26] = test system: Staphylococcus epidermidis; assay: Antibacterial activity against Methicillin-resistant Staphylococcus epidermidis MB169 after 24 hrs by microdilution assay; type: functional; settings: MB169, 24 h; summary of the method: as §2
[27] = test system: Enterococcus faecalis; assay: Antibacterial activity against Vancomycin resistant Enterococcus faecalis MB51 after 24 hrs by microdilution assay; type: functional; settings: MB51, 24 h; summary of the method: as §2
[28] = organism: Bos taurus; assay: Modulation of ATP synthase in bovine rod outer segments assessed as inhibition of ATP hydrolysis at 80 ug/ml in presence of Ap5A adenylate kinase inhibitor by pyruvate kinase/lactate dehydrogenase assay relative to control
[29] = test system: Enterococcus faecium; assay: Modulation of ATP synthase in Enterococcus faecium MB152 assessed as inhibition of ATP production at 5 times MIC after 2 hrs by BacTiter-Glo Assay
Summary of the method: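 Whole-cell ATP assay. VRE strain grown overnight in Mueller Hinton broth at 37 °C, diluted 1:10^6 in fresh broth and grown 2 h, then adjusted by OD600. Manool added at 5 × MIC. Samples taken at 0 and 2 h and mixed 1:1 with BacTiter-Glo for 5 min at room temperature. Luminescence converted via an ATP standard curve (1–0.001 pmol) to pmol/cfu. Broth serves as negative control. Three experiments in triplicate, Student's t test.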

Row | Compound | MIC [1] | MIC [2] | MIC [3] | MIC [4] | MIC [5] | MIC [6] | MIC [8] | MIC [9] | MIC [10] | MIC [11] | MIC [13] | MIC [16] | MIC [17] | MIC [19] | MIC [20] | MIC [21] | MIC [22] | MIC [23] | MIC [24] | MIC [25] | other results
1 | C=C[C@@](C)(O)CC[C@@H]1[C@@]2(C)CCCC(C)(C)[C@@H]2CC[C@@]1(C)O | 207 µM (≈ 63.9 µg/mL) | 104 µM | 104 µM (≈ 32.1 µg/mL) | 207 µM | 104 µM | 104 µM | 104 µM | 104 µM (≈ 32.1 µg/mL) | 207 µM (≈ 63.9 µg/mL) | 104 µM | 207 µM (≈ 63.9 µg/mL) | 104 µM | 104 µM | 104 µM | 207 µM | 207 µM | 207 µM (≈ 63.9 µg/mL) | 104 µM (≈ 32.1 µg/mL) | 104 µM | 207 µM (≈ 63.9 µg/mL) | Ratio [7]: 1 - 2; inhibition [12]: 70%; Ratio [14]: 1 - 2; Ratio [15]: 1 - 2; Ratio [18]: 1 - 2; MIC [26]: 207 µM; MIC [27]: 207 µM (≈ 63.9 µg/mL)
2 | C=C[C@@](C)(O)CC[C@H]1C(=C)CC[C@H]2C(C)(C)CCC[C@]12C [MANOOL] | 28 µM (≈ 8.13 µg/mL) | 55 µM | 110 µM (≈ 32 µg/mL) | > 128 µg/mL | > 128 µg/mL | > 128 µg/mL | > 128 µg/mL | 55 µM (≈ 16 µg/mL) | 110 µM (≈ 32 µg/mL) | > 128 µg/mL | 55 µM (≈ 16 µg/mL) | > 128 µg/mL | > 128 µg/mL | 14 µM | > 128 µg/mL | > 128 µg/mL | 14 µM (≈ 4.07 µg/mL) | 28 µM (≈ 8.13 µg/mL) | > 128 µg/mL | 28 µM (≈ 8.13 µg/mL) | inhibition [28]: 92%; Ratio [7]: 1 - 2; inhibition [29]: 30%; inhibition [12]: 60%; Ratio [14]: 1 - 2; MIC [26]: > 128 µg/mL; MIC [27]: 55 µM (≈ 16 µg/mL)
3 | CC1(C)CCC[C@]2(C)[C@@H](CC[C@](C)(O)[C@H]3CO3)[C@](C)(O)CC[C@@H]12 | 99 µM (≈ 32.1 µg/mL) | 198 µM | 198 µM (≈ 64.3 µg/mL) | 395 µM | 198 µM | 395 µM | 395 µM | 99 µM (≈ 32.1 µg/mL) | 198 µM (≈ 64.3 µg/mL) | 395 µM | 198 µM (≈ 64.3 µg/mL) | 395 µM | 198 µM | 198 µM | 395 µM | 395 µM | 99 µM (≈ 32.1 µg/mL) | 99 µM (≈ 32.1 µg/mL) | 395 µM | 198 µM (≈ 64.3 µg/mL) | MIC [26]: 395 µM; MIC [27]: 99 µM (≈ 32.1 µg/mL)
4 | CC1=CC(=O)O[C@@H]1C/C=C(\C)CC[C@@H]1[C@@]2(C)CCC[C@@]3(C)C(=O)O[C@@H](C[C@@]1(C)O)[C@H]23 | 154 µM (≈ 64.1 µg/mL) | > 128 µg/mL | 308 µM (≈ 128 µg/mL) | > 128 µg/mL | 308 µM | > 128 µg/mL | > 128 µg/mL | 154 µM (≈ 64.1 µg/mL) | 308 µM (≈ 128 µg/mL) | 154 µM | 308 µM (≈ 128 µg/mL) | > 128 µg/mL | 308 µM | > 128 µg/mL | 308 µM | > 128 µg/mL | 154 µM (≈ 64.1 µg/mL) | 308 µM (≈ 128 µg/mL) | 308 µM | 308 µM (≈ 128 µg/mL) | Ratio [7]: 1 - 2; inhibition [12]: 79%; Ratio [14]: 1 - 2; MIC [26]: > 128 µg/mL; MIC [27]: 154 µM (≈ 64.1 µg/mL)
